Test results: article PMC8154207 (JACS Au, 2021)
pEC50: −log10 of the molar value. Values joined by “and” are separate entries in the source; they are usually repeats but may differ in a detail not shown here. Equal entries are not always repeated. Where two headings read alike, the source gives them in different places.

Assays:
A549 cells [1] = experiment: Mitochondrial membrane potential, TRME staining, flow cytometry; type: cell-based, human; conditions: 20 μM, 24 h (CCCP 20 μM, 1 h), FACS
Outline: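 A549 cells were seeded at 1 × 10^5 per well, grown 24 h under normoxia, then exposed to compound for 24 h. After a PBS wash, cells were stained with TRME at 150 nM for 30 min; the positive control got CCCP before staining. Harvested cells were analysed by flow cytometry, excitation 488 and emission 575.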

A549 cells [2] = experiment: SRB cytotoxicity assay, 2D monolayer; type: cell-based, human; conditions: read-out: EC50 A549
Outline: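 Cells were seeded in 96-well plates (A549 5000, A375 7000, MCF7 8000, MRC5 6000 cells/well) in OptiMEM with 2.4% FCS, then held 24 h at 37 °C, 7.0% CO2. Six concentrations were added in triplicate for 72 h. Plates were fixed with cold 10% TCA (4 °C, ≥4 h), stained with 0.6% SRB (30 min) and solubilized in 10 mM Tris; absorbance read at 510 nm. EC50 was taken versus untreated wells; three independent experiments, 95% CI.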

[3] = molecular target: Kv11.1 (hERG) potassium channel (Homo sapiens, UniProt Q12809); experiment: [3H]dofetilide displacement assay on HEK293 Kv11.1 cell membranes; type: binding; conditions: tested concentration 10 μM
Outline: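 HEK293 Kv11.1 membranes (30 μg protein) were loaded with 2 nM [3H]dofetilide at 15 °C for 90 min. Dissociation was started with 10 μM unlabeled dofetilide, without or with 10 μM test compound, for 10 min. Samples were filtered through GF/B, washed twice with ice-cold buffer and counted by scintillation. Binding (%) = 100% − [3H]dofetilide binding remaining.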

Kv11.1 (hERG) potassium channel, sequence (Q12809 whole entry): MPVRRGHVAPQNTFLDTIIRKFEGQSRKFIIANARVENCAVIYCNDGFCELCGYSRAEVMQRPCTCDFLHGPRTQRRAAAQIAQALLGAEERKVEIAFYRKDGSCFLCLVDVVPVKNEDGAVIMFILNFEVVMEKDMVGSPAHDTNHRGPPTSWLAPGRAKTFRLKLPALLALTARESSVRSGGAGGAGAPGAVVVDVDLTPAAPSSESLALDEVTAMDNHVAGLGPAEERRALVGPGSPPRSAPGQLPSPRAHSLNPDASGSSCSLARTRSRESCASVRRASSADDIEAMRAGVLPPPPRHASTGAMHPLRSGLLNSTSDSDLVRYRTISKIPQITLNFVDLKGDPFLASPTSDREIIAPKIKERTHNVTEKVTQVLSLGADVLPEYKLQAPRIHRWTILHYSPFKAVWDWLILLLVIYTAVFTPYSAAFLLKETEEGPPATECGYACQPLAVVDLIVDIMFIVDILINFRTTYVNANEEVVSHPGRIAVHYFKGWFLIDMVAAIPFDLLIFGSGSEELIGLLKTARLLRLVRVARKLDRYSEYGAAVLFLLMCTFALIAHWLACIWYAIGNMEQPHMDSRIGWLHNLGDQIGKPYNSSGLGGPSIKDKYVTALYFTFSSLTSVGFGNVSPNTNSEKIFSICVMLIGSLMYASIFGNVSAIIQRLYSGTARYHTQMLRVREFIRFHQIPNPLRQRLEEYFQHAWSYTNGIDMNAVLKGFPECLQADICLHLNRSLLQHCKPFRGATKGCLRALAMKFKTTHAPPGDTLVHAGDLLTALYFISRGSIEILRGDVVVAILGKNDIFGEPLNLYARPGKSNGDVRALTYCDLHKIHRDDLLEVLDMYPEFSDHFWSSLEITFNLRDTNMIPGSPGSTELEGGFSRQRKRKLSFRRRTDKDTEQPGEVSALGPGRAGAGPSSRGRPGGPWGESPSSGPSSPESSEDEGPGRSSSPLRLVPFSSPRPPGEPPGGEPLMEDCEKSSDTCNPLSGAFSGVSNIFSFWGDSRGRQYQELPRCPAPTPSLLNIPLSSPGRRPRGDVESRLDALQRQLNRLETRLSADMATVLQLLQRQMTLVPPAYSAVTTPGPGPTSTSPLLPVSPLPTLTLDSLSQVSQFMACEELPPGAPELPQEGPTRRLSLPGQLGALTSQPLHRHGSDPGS

Row | Compound | Influence on mitochondrial membrane potential (A549 cells [1]) | pEC50 (A549 cells [2]; Homo sapiens, A549, 72 h) | Kv11.1 binding (100% - [3H]dofetilide binding remaining) [3] | [3H]dofetilide binding remaining [3] [%] | pEC50 (A549 cells [2]; 2D monolayer, hypoxic (1% O2))
1 | N#CC(C#N)=NNc1cccc(Cl)c1 [CCCP, carbonyl cyanide m-chlorophenyl hydrazone, reference compound] | dramatically reduced percentage of intact mitochondrial membranes |  |  |  | 
2 | c1cc(Nc2cc3ccccc3cn2)nc(-c2cccc(Nc3cc4ccccc4cn3)n2)c1 [H2biqbpy1, N6,N6′-di(isoquinolin-3-yl)-[2,2′-bipyridine]-6,6′-diamine] |  | < 3.70 | 36% and 36 ± 4% | 64 ± 4 | 
3 | c1cc(Nc2ccc3ccccc3n2)nc(-c2cccc(Nc3ccc4ccccc4n3)n2)c1 [H2biqbpy2, N6,N6′-di(quinolin-2-yl)-[2,2′-bipyridine]-6,6′-diamine] |  | 4.92 | 84% and 84 ± 4% | 16 ± 4 | 
4 | N.N.[Cl][Pt][Cl] [cisplatin, reference compound] |  |  |  |  | 4.62
